# High-throughput results: PubChem, several laboratories
# An excerpt weighted towards active compounds, which were near 4.1% of everything screened.
# KCNQ1 inh – inhibitors of human KCNQ1 channel, primary screen, cell-based, thallium flux, high-throughput. 310,000 tested, 1.3% active. B-score at 10 µM. CHO-K1 KCNQ1, FluxOR thallium flux fluorescence; active compounds read high. AID 2642, 2010. Potassium voltage-gated channel subfamily KQT member 1 (Homo sapiens), P51787;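 active = compounds whose thallium flux B-score, printed positive for inhibition, exceeds three library SD while starting fluorescence stays within three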;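 also: channel opened by potassium depolarization with thallium stimulus after 20 min compound exposure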
# KCNK9 block – KCNK9 potassium channel inhibitors, primary screen, HEK293 cells, thallium flux. FluxOR thallium flux fluorescence; active compounds read low. AID 488922, 2010. Potassium channel subfamily K member 9 (Homo sapiens), Q9NPC2. B-score at 10 µM. 310,000 tested, 1.2% active;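 active = ratio B-score over 3 SD below the library mean, with starting fluorescence within 5 SD of its mean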;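 also: negative B-score means less thallium flux so channel inhibition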
# KCNK3 block – human KCNK3 channel inhibitors, primary screen, CHO cells, FluxOR thallium flux, B-score; FluxOR fluorescence; active compounds read low; B-score at 10 µM; 340,000 tested, 0.84% active; AID 602410, 2012;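 active = B-score under library mean minus 4 SD, starting fluorescence ratio at most library mean plus 5 SD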;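 also: more negative B-score means stronger inhibition of thallium flux through KCNK3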
# Cl transport mod – KCC2 cotransporter modulators, thallium flux, primary screen, cell-based, HEK293 KCC2, FluoZin-2 fluorescence, MLSMR. Solute carrier family 12 member 5 (Homo sapiens), Q9H2X9. KCC2 cells, thallium flux FluoZin-2 fluorescence. B-score of Tl+ flux slope (higher = more flux/activation; lower = inhibition) at 10 µM. 190,000 tested, 2.2% active. AID 1456, 2008;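 active = thallium flux slope and its plate-corrected score both differing from the plate sample mean at a set confidence after two filtering rounds, in either direction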;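 also: slope of fluorescence scaled to starting intensity during 10 to 20 s after thallium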
# KCNQ1 pot – potentiators or activators of KCNQ1 channel, primary screen, cell-based, thallium flux, high-throughput | 310,000 tested, 0.35% active | Potassium voltage-gated channel subfamily KQT member 1 (Homo sapiens), P51787 | CHO-K1 KCNQ1, thallium flux FluxOR fluorescence; active compounds read high | B-score at 10 µM | AID 2648, 2010;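 active = fluorescence ratio B-score, a plate-corrected score, at least three library SD, with initial intensity B-score within 5 SD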
#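 Material: CHO-K1 cells stably expressing KCNQ1. Medium: assay buffer for compound exposure, DMSO matched across wells. Reagent: K+/Tl+ depolarizing stimulus. Compound dosing: single-concentration screen. Times: 37 °C overnight plating, 90-min dark dye load, 20-min compound pretreatment. Technique: FluxOR Tl+ flux fluorescence.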
# hERG protect – hERG rescue from dofetilide block, primary screen, cell-based, CHO-hERG, FluxOR thallium flux, dofetilide IC70; Voltage-gated inwardly rectifying potassium channel KCNH2 (Homo sapiens), Q12809; dofetilide IC70 present; activation (rescue from dofetilide block), less the hit threshold, % at 10 µM; 310,000 tested, 0.51% active;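 active = activation above the mean of controls blocked by dofetilide plus 5 SD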;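 also: thallium influx through hERG after potassium depolarization seen as dye fluorescence rise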
# Target sequence (Q12809 whole entry, looked up): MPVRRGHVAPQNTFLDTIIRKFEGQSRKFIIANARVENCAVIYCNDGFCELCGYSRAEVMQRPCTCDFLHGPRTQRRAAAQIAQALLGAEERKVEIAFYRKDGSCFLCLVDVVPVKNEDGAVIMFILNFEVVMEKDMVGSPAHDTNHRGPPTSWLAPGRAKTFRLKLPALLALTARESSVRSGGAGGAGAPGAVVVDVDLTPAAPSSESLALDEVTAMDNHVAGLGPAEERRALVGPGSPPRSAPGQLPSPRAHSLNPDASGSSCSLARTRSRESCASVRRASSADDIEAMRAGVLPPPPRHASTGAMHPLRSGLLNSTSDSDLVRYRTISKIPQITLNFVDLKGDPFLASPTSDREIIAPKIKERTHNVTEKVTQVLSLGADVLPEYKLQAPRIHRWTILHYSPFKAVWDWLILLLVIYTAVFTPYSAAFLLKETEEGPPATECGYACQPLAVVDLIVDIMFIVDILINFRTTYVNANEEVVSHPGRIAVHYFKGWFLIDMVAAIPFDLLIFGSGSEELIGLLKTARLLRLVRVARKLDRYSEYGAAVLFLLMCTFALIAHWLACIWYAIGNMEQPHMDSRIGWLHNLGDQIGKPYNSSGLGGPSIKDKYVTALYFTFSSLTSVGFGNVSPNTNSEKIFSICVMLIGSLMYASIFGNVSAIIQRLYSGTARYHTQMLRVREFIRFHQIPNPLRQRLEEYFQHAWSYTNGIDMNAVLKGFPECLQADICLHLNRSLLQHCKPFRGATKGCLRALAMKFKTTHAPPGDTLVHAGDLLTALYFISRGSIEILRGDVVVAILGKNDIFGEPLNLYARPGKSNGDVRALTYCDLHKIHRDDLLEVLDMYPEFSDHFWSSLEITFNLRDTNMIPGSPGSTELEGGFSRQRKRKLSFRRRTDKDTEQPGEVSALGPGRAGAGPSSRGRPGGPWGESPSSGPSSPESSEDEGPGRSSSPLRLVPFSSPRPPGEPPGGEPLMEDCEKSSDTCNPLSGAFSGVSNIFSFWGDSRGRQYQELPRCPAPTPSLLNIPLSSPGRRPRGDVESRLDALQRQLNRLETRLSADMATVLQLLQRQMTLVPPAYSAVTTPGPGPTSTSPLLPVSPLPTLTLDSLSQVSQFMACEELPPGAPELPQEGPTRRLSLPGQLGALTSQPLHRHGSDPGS
# KCC2 sec1 – KCC2 modulators in sodium-free buffer, confirmation, cell-based, HEK293 KCC2, thallium flux, secondary assay; FluoZin2 fluorescence; active compounds read high; normalised thallium flux (F/F0 slope) at 10 µM; 3,700 tested, 15% active; AID 1713, 2009; shares compounds with Cl transport mod;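 active = thallium flux slope above the same plate's solvent-only control mean plus 3 SD; inconclusive = the two replicate wells disagree; inactive = no significant difference from solvent-only control wells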
# KCC2 bumet counter – thallium flux persisting under bumetanide in KCC2 cells, confirmation, counter-screen for KCC2 modulator project, cell-based, HEK293 KCC2, FluoZin2, secondary assay 3. AID 1714, 2009. shares compounds with Cl transport mod. HEK293-KCC2 + bumetanide/ouabain; active compounds read high. 3,700 tested, 49% active. normalized thallium flux at 10 µM;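 active = thallium entry rate above the same plate's blocked-transporter control wells by more than 3 SD; inconclusive = the two repeat wells disagree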;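 also: raw slope of fluorescence over initial fluorescence between 10 and 20 s after thallium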
# KCC2 secondary2 – KCC2 modulators without ouabain present, confirmation, cell-based, HEK293 KCC2, thallium flux, FluoZin2, secondary assay 2; shares compounds with Cl transport mod; AID 1715, 2009; thallium flux FluoZin2 fluorescence; actives lie on both sides; F/F0 rise rate, 10–20 s post-thallium; 3,700 tested, 23% active; normalized thallium flux at 10 µM;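 active = thallium flux slope more than 3 SD above or below the plate's solvent-only control mean, mostly below; inconclusive = the two repeat wells disagreed; inactive = no significant shift from solvent-only controls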;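 also: raw slope with 0.1% DMSO as baseline and bumetanide as block control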
# HEK counter1 – thallium flux modulation in parental HEK cells, confirmation, counter-screen for KCC2 modulator project, cell-based, counterscreen 1; AID 1716, 2009; thallium flux rate (normalised fluorescence) at 10 µM; 3,700 tested, 46% active; HEK293 parental cells, thallium flux FluoZin2, ouabain; baseline-ratio fluorescence slope, 10–20 s after thallium; shares compounds with Cl transport mod;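 active = thallium flux rate significantly above the same plate's solvent-only control wells, beyond their mean plus 3 SD; inconclusive = the two replicate wells gave conflicting results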
# KCC2 retest ouab – KCC2 inhibitors and activators, ouabain retest, confirmation, HEK-KCC2 cells | HEK293-KCC2, thallium flux FluoZin2 fluorescence; bidirectional: low = inhibitor, high = activator | raw Tl+ flux slope (below DMSO = inhibition, above = activation) at 10 µM | 3,700 tested, 48% active | shares compounds with Cl transport mod;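 active = thallium flux slope beyond 3 SD from same-plate DMSO control mean in most replicates, usually higher, sometimes lower; inconclusive = repeat tests gave conflicting results; inactive = no significant difference from controls in most replicates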;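 also: slope of initial-normalized fluorescence between seconds 10 and 20 after thallium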
# HEK counter2 – native HEK Tl+ uptake effects, second counter-screen – HEK cells, counterscreen 2, counter-screen for KCC2 modulator project, confirmation; shares compounds with Cl transport mod; HEK293 parental, thallium flux FluoZin-2 fluorescence slope; thallium flux slope at 10 µM; 3,700 tested, 33% active; AID 1718, 2009;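 active = thallium flux slope above the same plate's solvent-control mean plus 3 SD in both duplicate wells; inconclusive = duplicate wells that disagreed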;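 also: run without ouabain in cells lacking the KCC2 cotransporter; slope of fluorescence scaled to its starting value between 10 and 20 s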
# Active calls of the source: *; i = inactive; ? = inconclusive; / = no result given.
SMILES,KCNQ1 inh,KCNK9 block,KCNK3 block,Cl transport mod,KCNQ1 pot,hERG protect,KCC2 sec1,KCC2 bumet counter,KCC2 secondary2,HEK counter1,KCC2 retest ouab,HEK counter2
CSC1SCC2C(=O)N(C)C(C(C)C)C(=O)OCC(NC(=O)c3cnc4ccccc4n3)C(=O)NC(C)C(=O)N(C)C1C(=O)N(C)C(C(C)C)C(=O)OCC(NC(=O)c1cnc3ccccc3n1)C(=O)NC(C)C(=O)N2C (centres undefined),/,/,i,/,/,/,/,/,/,/,/,/
COC(=O)C1=C(Cn2cnc3ccccc32)NC(=O)NC1c1cc(C)ccc1C (centres undefined),i,i,i,-1.52,i,-9.9,/,/,/,/,/,/
Cc1ccc(C)c(NC(=S)NNC(=O)c2csc(C)c2C)c1,i,i,i,11.4*,i,-0.7,0.0161*,0.0406*,0.0382,0.0398*,0.0421*,0.015*
Fc1ccccc1COc1ccc(Br)cc1CNCc1cccnc1,i,i,i,-1.28,i,-10.4,/,/,/,/,/,/
CCSC1=C(C#N)C2(CCCCC2)C(C#N)=C(N)N1,i,i,i,-4.08*,i,-21.0,0.00741,0.00541,0.0304,?,0.0194,0.00929
Oc1ccc(NCc2ccccc2OCc2ccccc2F)cc1,i,i,i,-1.76,i,-12.0,/,/,/,/,/,/
COc1ccccc1CNc1n[nH]c(NCc2ccccc2OC)n1,i,i,i,/,i,-6.3,?,0.00498,0.0295,0.00751,0.0181,0.0109
O=C(NNc1nc(-c2ccccc2)cs1)c1cccs1,i,i,i,-3.77*,i,-5.3,0.0092,0.00719,0.0258*,0.00419,0.0149*,0.0113
NC(=O)C1CCN(C(=O)c2ccc(Cl)c(S(=O)(=O)N3CCCCCC3)c2)CC1,/,/,i,/,/,/,/,/,/,/,/,/
Cc1cn([C@H]2C[C@H](O)[C@@H](CCC(=O)NCc3ccco3)O2)c(=O)[nH]c1=O,/,/,i,/,/,/,/,/,/,/,/,/
O=C(CSCc1ccc(Cl)cc1)Nc1cc([N+](=O)[O-])ccc1O,i,i,i,-3.4*,i,-9.7,0.00558,0.004,0.022*,0.00623*,0.0144*,0.0083*
CCn1c(=O)n(CC)c2cc(S(=O)(=O)N3CCC(c4ccccc4)CC3)ccc21,i,i,i,/,i,-6.3,0.00617,0.00469,0.0245*,0.00705,0.0169*,0.0102
